DNMT1 inh = blocks human DNA methyltransferase DNMT1; P26358; DNMT1 molecular beacon, Hinp1I cleavage, fluorescence; inhibition (reported as % activation of signal), % at 10 µM; actives 0.83% (n = 360,000); in the data active = inhibition above about 50%
SUMO1-SIM PPI = SUMO1-SIM interaction modulation | P63165 | SUMO1 binding to a labelled peptide, TR-FRET, 1 h | inhibition, % at 20 µM | actives 0.33% (n = 360,000); in the data active = inhibition above about 37%
Target sequence (P63165 whole entry, looked up): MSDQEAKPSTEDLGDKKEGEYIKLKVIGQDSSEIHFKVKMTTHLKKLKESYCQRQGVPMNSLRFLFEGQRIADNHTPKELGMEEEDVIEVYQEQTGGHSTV
LMPTP block = LMPTP (human) inhibition | P24666 | recombinant LMPTP-A, OMFP fluorogenic substrate, fluorescence intensity | inhibition, % at 20 µM | actives 0.22% (n = 360,000);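 active = compounds that cut the enzyme signal by at least half of the control window in the single-dose screen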;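 also: plate controls were DMSO wells with enzyme plus substrate for no effect and substrate without enzyme for full effect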
Target sequence (P24666 whole entry, looked up): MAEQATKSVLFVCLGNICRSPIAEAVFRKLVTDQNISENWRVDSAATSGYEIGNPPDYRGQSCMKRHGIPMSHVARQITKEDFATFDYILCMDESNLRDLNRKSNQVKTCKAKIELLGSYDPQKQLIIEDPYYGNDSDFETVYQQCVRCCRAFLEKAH
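Test system – LMPTP-A phosphatase enzyme · Quantity – 0.625 nM LMPTP-A final · Reagent – OMFP substrate, 400 µM final · Dosing – one test concentration per compound, 20 µM, with 3% DMSO overall · Timing – 50 min enzyme reaction at room temperature, protected from light · Detection – fluorescence intensity · Controls – substrate-only low control, DMSO enzyme-plus-substrate high control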
HKDC1 inhibitor = blocks human hexokinase HKDC1 activity | Q2TB90 | recombinant HKDC1, G6PDH/diaphorase resazurin coupled fluorescence | inhibition, % at 20 µM | actives 0.16% (n = 340,000) | AID 493160;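 active = inhibition above about 35% when tested at 20 µM, limit read from the data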;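 also: plate controls were DMSO wells with enzyme for no effect and DMSO wells lacking enzyme for full effect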
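Assay system: recombinant HKDC1 hexokinase; detection: coupled resazurin fluorescence, excitation 525 nm, emission 613 nm; benchmarks: DMSO-plus-enzyme-mix negative control, buffer-substituted positive control; compound dosing: single 20 µM dose; schedule: 90 min at room temperature in dark; also added: glucose plus 1 mM ATP as hexokinase substrates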
STEP block = blocks human striatal-enriched tyrosine phosphatase. P54829. recombinant STEP, OMFP fluorogenic substrate, fluorescence. inhibition, % at 20 µM. actives 0.25% (n = 360,000);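 active = inhibition at 20 µM, scaled per plate between control wells, above about 37%, limit read from the data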;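 also: 0% = DMSO with enzyme and substrate and 100% = substrate only without enzyme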
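Also added – OMFP at 25 µM · Test system – STEP tyrosine phosphatase · Technique – FITC-channel fluorescence of OMFP product · Schedule – 20 min at room temperature, dark · Evaluation – control-normalized % inhibition with plate pattern correction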
Scp1 inh = inhibitors of human Scp-1 phosphatase. AID 493091. actives 0.88% (n = 340,000). Recombinant Scp1, phosphopeptide, malachite green phosphate absorbance. inhibition, % at 20 µM;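 active = inhibition above about 50% at 20 µM, limit read from the data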;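 also: plate controls were DMSO wells with enzyme for no effect and wells lacking enzyme for full effect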
Target sequence (Q9GZU7 76-261 limits assumed): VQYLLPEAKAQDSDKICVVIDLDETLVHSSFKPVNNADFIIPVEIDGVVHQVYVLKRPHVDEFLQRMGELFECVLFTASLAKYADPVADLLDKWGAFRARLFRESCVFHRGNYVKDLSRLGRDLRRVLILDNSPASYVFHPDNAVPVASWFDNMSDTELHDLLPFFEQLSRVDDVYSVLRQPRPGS
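System: truncated SCP-1 phosphatase (76-261aa); medium: Tris acetate buffer pH 5.5 with MgCl2 and Tween-20; incubation: 45 min room-temperature reaction, 5 min colour, 30 min stabiliser; compound: single 20 µM dose, 1% DMSO; reagent: Phosphorylated 17-residue peptide substrate; read-out: % inhibition at 20 µM; technique: colorimetric free-phosphate detection, absorbance 630 nm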
STEP inh conf = STEP (human) phosphatase inhibition, single concentration confirmation. inhibition, % at 20 µM. recombinant STEP, OMFP fluorogenic substrate, fluorescence. actives 32% (n = 520). shares compounds with STEP block; call rule not given here;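 also: 0% = enzyme with substrate plus DMSO and 100% = substrate without enzyme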
An asterisk follows results filed as active. Rows were chosen to be rich in hits. Some 1.8% of all compounds tested hit in one or more screens of this group.

COc1ccnc(CSC(N)=Nc2ccccc2OC)c1 was read as DNMT1 inh 0.8, SUMO1-SIM PPI -2.0, LMPTP block 1.0, HKDC1 inhibitor -2.2, STEP block 35.0*, Scp1 inh -2.2 and STEP inh conf 3.3.
Cc1cc(C)cc(NC(=S)NC2CC3CCCC(C2)N3C2CCCC2)c1 (stereo not drawn) was read as DNMT1 inh 3.9, SUMO1-SIM PPI 19.9, LMPTP block 1.5, HKDC1 inhibitor -9.4, STEP block 40.5*, Scp1 inh -6.1 and STEP inh conf 14.1.
`CN1CCN(C(=O)/C=C/c2ccc3c(c2)OCO3)CC1` gave DNMT1 inh 4.1, SUMO1-SIM PPI -4.1, LMPTP block -0.5, HKDC1 inhibitor 12.6, STEP block 57.0*, Scp1 inh -2.4 and STEP inh conf -1.8.
Screening COc1cc(NC(=S)N2CCN(C)CC2)c(OC)cc1Cl returned DNMT1 inh -4.7, SUMO1-SIM PPI 2.1, LMPTP block -2.7, HKDC1 inhibitor -5.3, STEP block 42.3*, Scp1 inh -1.7 and STEP inh conf 27.7*.
CN1CCN(C(=S)c2ccc(N(C)C)cc2)CC1 was read as DNMT1 inh 0.1, SUMO1-SIM PPI -1.2, LMPTP block 0.1, HKDC1 inhibitor -9.2, STEP block 83.4*, Scp1 inh -2.2 and STEP inh conf 26.5.
CN1CCN(C(=S)c2ccc(Br)cc2)CC1 was read as DNMT1 inh -0.3, SUMO1-SIM PPI -0.1, LMPTP block 0.9, HKDC1 inhibitor 13.5, STEP block 80.5*, Scp1 inh -1.3 and STEP inh conf 43.1*.
S=c1nc[nH]c2c1ncn2-c1ccc(Cl)cc1 was read as DNMT1 inh 7.1, SUMO1-SIM PPI 4.7, LMPTP block 1.3, HKDC1 inhibitor -5.4, STEP block 85.7*, Scp1 inh 5.3 and STEP inh conf 37.7*.
O=S(=O)(Nc1ccc(Cl)cc1)c1ccc(N2CCOCC2)c(NC(=S)NCCN2CCOCC2)c1 was read as DNMT1 inh 8.2, SUMO1-SIM PPI -0.2, LMPTP block 0.5, HKDC1 inhibitor -4.5, STEP block 92.1*, Scp1 inh 14.9 and STEP inh conf 70.8*.
Screening COc1ccc(-c2[nH]c(-c3ccc(C)cc3)nc2SCC(=O)Nc2nccs2)cc1 returned DNMT1 inh -14.4, SUMO1-SIM PPI 4.9, LMPTP block 0.3, HKDC1 inhibitor -10.8, STEP block 0.6 and Scp1 inh -1.2.
Screening O=C(O)c1ccc(CP(=O)(c2ccccc2)c2ccccc2)cc1 returned DNMT1 inh -0.6, SUMO1-SIM PPI 3.6, LMPTP block -1.2, HKDC1 inhibitor 0.0, STEP block -6.3 and Scp1 inh -1.2.
CCSc1nnc2ccc(-c3ccc(OC)c(OC)c3)nn12 was read as DNMT1 inh 5.8, SUMO1-SIM PPI -26.6, LMPTP block -0.2, HKDC1 inhibitor 4.0, STEP block -3.3 and Scp1 inh -5.1.
For CCCCC(=O)Nc1ccc2c(c1)nc(CCN1CCOCC1)n2C the results were DNMT1 inh -0.8, SUMO1-SIM PPI 0.0, LMPTP block -0.4, HKDC1 inhibitor 0.1, STEP block 45.9*, Scp1 inh -9.5 and STEP inh conf 16.7.
For CSCCC(NC(=O)C1CCC(C)CC1)C(=O)Nc1ccc(NC(C)=O)cc1 (stereo not drawn) the results were DNMT1 inh 0.5, SUMO1-SIM PPI 7.3, LMPTP block -0.3, HKDC1 inhibitor -0.9, STEP block 6.7 and Scp1 inh -2.0.
Screening O=S(=O)(O)c1cc(O)c2cc(Nc3ccccc3)ccc2c1 returned DNMT1 inh 98.5*, SUMO1-SIM PPI 77.2*, LMPTP block 83.3*, HKDC1 inhibitor 21.9, STEP block 71.9*, Scp1 inh 88.1* and STEP inh conf 100.1*.
Screening CC1(C)Cc2c(sc(N)c2C#N)C(C)(C)N1 returned DNMT1 inh -4.8, SUMO1-SIM PPI 4.0, LMPTP block 0.7, HKDC1 inhibitor -11.8, STEP block 43.9*, Scp1 inh -3.4 and STEP inh conf 27.8.
For S=C(c1ccc(Br)cc1)N1CCN(Cc2ccccc2)CC1 the results were DNMT1 inh 5.0, SUMO1-SIM PPI 5.4, LMPTP block 2.1, HKDC1 inhibitor -3.7, STEP block 90.2*, Scp1 inh -10.7 and STEP inh conf 38.3*.
Nc1ccc2c(O)cc(S(=O)(=O)O)cc2c1 was read as DNMT1 inh 93.1*, SUMO1-SIM PPI 36.6, LMPTP block 26.2, HKDC1 inhibitor 12.2, STEP block 37.5*, Scp1 inh 67.3* and STEP inh conf 67.9*.
COc1cccc(C2CC3(CC(C)(C)NC(=S)N3)Oc3cc(O)ccc32)c1 (stereo not drawn) was read as DNMT1 inh 9.5, SUMO1-SIM PPI 2.5, LMPTP block 0.7, HKDC1 inhibitor -6.5, STEP block 112.1*, Scp1 inh -1.3 and STEP inh conf -4.8.
Screening COc1ccc(S(=O)(=O)N2CCC(C(=O)NCCC(=O)NCc3ccccn3)CC2)cc1 returned DNMT1 inh 2.8, SUMO1-SIM PPI 1.1, LMPTP block -1.1 and STEP block 1.9.
`O=C(NCCc1ccccc1)C1=CCN(S(=O)(=O)c2ccccc2)CC1` gave DNMT1 inh -5.6, SUMO1-SIM PPI 1.4, LMPTP block -0.5, HKDC1 inhibitor -1.4, STEP block -1.6 and Scp1 inh -3.4.
`Fc1ccc(-n2c(=S)[nH]c3cccnc32)cc1` gave DNMT1 inh 4.9, SUMO1-SIM PPI 0.9, LMPTP block 0.9, HKDC1 inhibitor -2.2, STEP block 64.8*, Scp1 inh -3.9 and STEP inh conf 17.3.
Screening Cc1ccc2nc(SCC(=O)Nc3ccc(C)c(Cl)c3)nc(=O)n2c1 returned DNMT1 inh 1.2, SUMO1-SIM PPI -1.9, LMPTP block -0.2, HKDC1 inhibitor -0.4, STEP block 1.5 and Scp1 inh -4.2.
Screening COc1ccc(C(=O)NCc2nnc(SCC(=O)Nc3ccccc3OC)o2)cc1 returned DNMT1 inh -0.6, SUMO1-SIM PPI 1.1, LMPTP block -1.2, HKDC1 inhibitor -4.5, STEP block -0.5 and Scp1 inh -5.2.
`CC(C(=O)OCC(=O)c1ccc(Br)cc1)N1C(=O)C2C3C=CC(C3)C2C1=O` (stereo not drawn) gave DNMT1 inh -1.3, SUMO1-SIM PPI 6.6, LMPTP block -0.7, HKDC1 inhibitor -1.9, STEP block -0.9 and Scp1 inh -7.7.
`O=c1ccc2ccccc2c2ccccc12` gave DNMT1 inh -0.1, SUMO1-SIM PPI 0.4, LMPTP block -0.3 and STEP block 1.0.

From PubChem
